The EternaBench riboswitch data

System: MS2 coat protein
Assay: apparent Kd, MS2 coat protein; higher = weaker binding; RNA-MaP array; FMN 200 µM where present
How it was run: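 Apparent Kd: the median of filtered binding-curve fits from single clusters. Designs were transcribed on Illumina sequencing-chip clusters by stalled E. coli RNA polymerase and titrated with SNAP-549-labelled MS2 coat protein from 0.7 or 1.5 nM, doubling to 3 µM, in 100 mM Tris-HCl pH 7.5, 80 mM KCl, 4 mM MgCl2, BSA, DTT, yeast tRNA and Tween-20. Each series ran without and then with constant ligand, and green signal was normalised to red-channel RNA signal and control-cluster median Fmax.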

[1] = designed as: OFF switch for flavin mononucleotide, no ligand
[2] = ligand present: flavin mononucleotide, designed as: OFF switch for flavin mononucleotide
[3] = designed as: ON switch for flavin mononucleotide, no ligand
[4] = ligand present: flavin mononucleotide, designed as: ON switch for flavin mononucleotide

Sequence	apparent Kd [1]	apparent Kd [2]	apparent Kd [3]	apparent Kd [4]
AGAAACUACGAGAAGGACAUGUGGUCCUUCAGUUACAUGAGGAUCACCCAUGUAGGAUAUCGUAGUUUCAGGAUCGUGAGAUCG	40.4 nM	20.4 nM		
UUUUGGCAUGUAGGAUAUGGGUCCGAUUAGGAUUUAGAAGGACAUGAGGAUCACCCAUGUGCAUUUAAUUGGUCUUUUUUUUUU	102 nM	133 nM		
UACAUGAGGAUCACCCAUGUUUUGUCGUGUAUGGUAUUUAUCUAGGAUAUCAAUGAAUUUAUUUAUGAGAAGGAGAAUAUUAAU	40 nM	37.5 nM		
CAUUAAUUCAUUAUAGUAAUUUUACAGGAUAUGUAACAUGAGGAUCACCCAUGUAUUCUUGGUUAACAGAAGGGUAUUACUUGU	19.3 nM	29.7 nM		
AAGAUGCGGAUAGGAUAUGGAAAUAAAUAAAGACCAGAAGGAUUGGUCACACAACAUGAGGAUCACCCAUGUGUGUGUUGUGAA	13.9 nM	10.6 nM		
UUUUAACAUGAGGAUCACCCAUGUGAGGAUAUCGAAAUUUAUAUUAAUAUUUUUAAAACGAGAAGGCACAUUUU	61.3 nM	84.8 nM		
UUUUUUUUUAGAGGAUAUAUUGUGUGUUAUAUAAUAGAAGGCUAAACAUGACAUGACACAUGAGGAUCACCCAUGUAUGUCCAU			22.7 nM	18.2 nM
AUAGGGUGAGGAUAUCCAUCUGGAUCAGACUAGAUCCUGAUGGAGAAGGCACAUGAGGAUCACCCAUGUGAGUU	125 nM	151 nM		
UAUAAAUUAAAAGGAUAUUCAUACCGGAAACGGACAUGAGGAUCACCCAUGUGGCGAAAGCCUUGGGAGAAGGUAUUAAAUAAU			268 nM	263 nM
UCCUUGUCCUGAGGAUAUCCGCGGUUCCCAAAAGGAGAAGGCAGGACAUGAGGAUCACCCAUGUACCCAGAAAACGUGCAGAGC	9.39 nM	33.8 nM		
UUACUCAUGUAAGGAUAUGCAGUCGUUUCGGCUGCAGAAGGUACUAUAAUACAUGAGGAUCACCCAUGUCUUUUUAAUUUUUAC			112 nM	41 nM
CUUUUGGCAGGAUAUGCUUUUUUUGACAUGAGGAUCACCCAUGUGAUGCAUUUUGGGUUUGCAGAAGGGCCUGAGU	63.5 nM	87.5 nM		
CUCAAACAUGAGGAUCACCCAUGUGUUGUCAUGGGAGGAUAUCUAAGUUCGUUGUAUUCGGGAGAAGGCCUAUGUC			258 nM	55.1 nM
CCCUCACAUGAGGAUCACCCAUGUUAGGAUAUCUACCAGGAGCCUAAAAUGGCCCAACGGAGAAGGAACGUGCA	19.8 nM	18.6 nM		
GGGUCAUAUGUUAGGAUAUUGGAGGCAAGUGCCGUUAAGAAGGAACAUGAGGAUCACCCAUGUCUAACUGACUU	34.5 nM	66 nM		
UGACGGAGCAGAGGAUAUUACAUGAGGAUCACCCAUGUAUGAACCAAUAGCUGGAAACAGCAAUGUAAGAAGGCUGCUCCGACA	11.6 nM	147 nM		
CGCUACAGCCAGAAGGACAUGAGGAUCACCCAUGUAGGAUAUGGGAGACGAGGUCCAGUGUAGAGAAACUACGCUACUGUAGCG			292 nM	151 nM
AUAUGAUAGAUAGGAUAUACAUUGGAUUUAAAAGUAGAAGGAUCAAGUGGGAAAUGAACAUGAGGAUCACCCAUGUAAUAGGAU			107 nM	78.2 nM
GUAACUUAUGUGAGGAUAUAUUAUGUCUUGGUGUAGUAGAAGGCACAUGAGGAUCACCCAUGUCCAAUUGGUCU	229 nM	457 nM		
AGUACUCAAAGAGUACGCGUAAGCACAUGAGGAUCACCCAUGUAGGAUAUGCUACUCAAAGAGUAGUAGAAGGACAUAUACCUC	5.2 nM	6.34 nM		
UAAUAAAGUGUGAGGAUAUGCUGGUCCUUGGAUCAGCAGAAGGCACAUGAGGAUCACCCAUGUAAUAUAUAUAU	87.7 nM	223 nM		
GCACUGGAUGUAGGAUAUCAGGACGAUAAGUCCUGAGAAGGACAUGAGGAUCACCCAUGUAAACUCUAACCAGUGCAUAAUAUA	14 nM	20.4 nM		
UUGGACGUCGUAGGAUAUGUAGGAUAUUCCUACAUGAGGAUCACCCAUGUUGACAUGGCAGAAGGACAGAAGGACGAUGUCCAU			938 nM	129 nM
CCGUGACAUGAGGAUCACCCAUGUACUCGAGAAAUCGAGUGUAGAAGGGUGACCGGUCGUUUGGCACAGGAUAUACACGGUGUG			16.6 nM	8.92 nM
GGAUAGGACGGAGGAUAUACGUGCUAGAGAUACUAGCAAAAUUUCCUCACAUGAGGAUCACCCAUGUAGAAGGCUGUCCUAUCG	12.2 nM	222 nM		
CUUUAGUGAGGAUAUCAGUAGUAAUACAAUAGUAUUACUACUGAGAAGGCACAUGAGGAUCACCCAUGUUUCUC	31 nM	136 nM		
GGAGCACGCACAGGAUAUCCGGCGGCGCUCGUCGGAGAAGGGUGACAUGAGGAUCACCCAUGUACGUGCAACCCAGUUUGAGAG			122 nM	44.8 nM
AUGGUACAUGAGGAUCACCCAUGUUAGGAUAUCGCGUGACCUAAAACUAAGAGACACACGAGAAGGGACGACAU	89.6 nM	78.1 nM		

Sequence	apparent Kd [1]	apparent Kd [2]	apparent Kd [3]	apparent Kd [4]
CCGGUAUAGGAGGAUAUAGGAGUCGAUAGACACCUAGAAGGCCUGACAUGAGGAUCACCCAUGUGUCCUUCCGG	19.6 nM	55.8 nM		
CGUGACUCAGGAUAUCUAUUAUGUCACAUGAGGAUCACCCAUGUCCAGCGAAAGCUGGAGGGAGAAGGGAGUCACG	97.9 nM	34.9 nM		
GAUAGGACAGAGAAGGUACGUGCUAGAGAUACUAGCAAAAUUUCCUCACAUGAGGAUCACCCAUGUAAGGAUAUCUGUCCUAUC	4.44 nM	4.8 nM		
GGACGUCAGAUUAACAUGAGGAUCACCCAUGUCUUUUGACAUGAGGAUAUGGAUCCUAAUUGGAUCCAGAAGGCAUGGACGUCC			1120 nM	94.9 nM
CCUCAUAUUUAGGAUAUGAUGGGUUAUUAUUCGUUAGAAGGAGGUACAUGAGGAUCACCCAUGUCCCGUUUGGG	34.2 nM	32.9 nM		
CCGCGACACGAAGGAUAUGUGGGUGGUAGUCUGUGCUCCGCCUACAUGAGGAUCACCCAUGUAUCACAGAAGGUCGGACGUCGA			26.7 nM	125 nM
GGGUAGUGAGGAUAUCGUUGUUAGGAGGAGUAGGUAGGAGGCGAGAAGGCACAUGAGGAUCACCCAUGUAUGAG	29.2 nM	30.4 nM		
UGGAUGUAGGAGAAGGAGGACUUCAUGAGGAUCACCCAUGUGUUAGGACUUAGGAUAUUUGACGACAUGAGGAUCACCCAUGUG			63.6 nM	58.4 nM
CAGUACUGAGGAUAUACAUGAGGAUCACCCAUGUGUUCCAGCUAGGAAACUAGGAAAAGUAGAAGGCAGUACUG	22.1 nM	261 nM		
CAGUGCAUUGAGAAGGGACACCGGGAUCCCAACUUCUCUCAUAACGGACAUGAGGAUCACCCAUGUCAGGAUAUCAACGUUUAG	23.1 nM	16.7 nM		
CAGCUGAAAGUCAGGAUAUCUAGAGCUGCGGCUCUAGAGAAGGGACAUGAGGAUCACCCAUGUGAUCACAGCUG	1440 nM	150 nM		
UAAGUUGAGGAGAAGGGAGCACAUGAGGAUCACCCAUGUGGUUCUUUGUGCUCAGGAUAUCCAUGGAGCGCCGACGCGUUCCCG	89.2 nM	15.6 nM		
GCGCAUUUAAGAUUUAUAUAAUUUUCAGAAGGUGAAUAGUCGACAUGAGGAUCACCCAUGUAAUUCAAGGAUAUGAUUUAGCGC			59.6 nM	10.1 nM
GGUACCUUCACAGGAUAUGCUAUCCUUUGGGUAGCAGAAGGGUGAUACAUGAGGAUCACCCAUGUGGUGCCAGGGCGUGAGCCC			1090 nM	305 nM
CGCGCUUUAGGAUAUGCGUGAUGUCGUCGGCGUUGUGGUUCACAUGAGGAUCACCCAUGUAGAAGGGAGGUGUG	205 nM	175 nM		
AAUAACAGAGGAUAUACUAUUUUAUGUGUUUGUUGUUUUAAACAUGAGGAUCACCCAUGUAGAAGGCUGAUUGA	38.2 nM	45.4 nM		
UGAAAUCAUGUAGGAUAUGCAUGGCGAAGCUACGCAGAAGGACAUGAGGAUCACCCAUGUUAUAGCUACCAAGUUAGGUGGCAA	155 nM	138 nM		
CUGUUAUUGAUCCAUUUUUUCAACAUGAGGAUCACCCAUGUGCAGGAUAUCGUGAUUAUUAUCAACGAGAAGGGCAGAUUCACG	74 nM	178 nM		
UAGUAUAAGGGCAUUACACAUGAGGAUCACCCAUGUACGUUAGAGGAUAUGCAUUACAGUCGAACGUAGAAGGUUAGAGAAGGG	168 nM	157 nM		
GCGCACUAAGUGAGGAUAUCGAUUUCUUUAAGGAUCGAGAAGGCACAUGAGGAUCACCCAUGUUUGACGUGCGC	16.9 nM	14.5 nM		
GCAACGCCUGACAUGAGGAUCACCCAUGUUAGAUUGUUAUGUCAGGAUAUUGUCUCGAAACGAGACGAGAAGGGAUAUGUUGCU			1110 nM	39 nM
CGUAGGAUCCAGAAGGCAUGUACAUGAGGAUCACCCAUGUCGAUAGACAUGAGGAUAUGGAUCCUACGAAAAGUGCGAAAGCAC			17.1 nM	5.16 nM
GUGCCUUAUGAGAAGGCGAUCAUGAAACAUGAUCGAGGAUAUCAUGUAAACAUGAGGAUCACCCAUGUAUGGGUAUUAUGGUAC			547 nM	55.5 nM
CGUGACUCAGGAUAUCUAUAAUAUCACAUGAGGAUCACCCAUGUCCAGCAAUAGCUGGAGGGAGAAGGGAGUCACG	140 nM	54.9 nM		
AGUUAAUAUCGAGGAUAUGUCUAGACACAUGAGGAUCACCCAUGUAUGUGUAUAGAAGGCGAAAAUAACAGCAUGUUACAUGCA			37.4 nM	19.9 nM
ACAGCGAUGGUUAGGAUAUCCACGAGUACUUCGUCGGAGAAGGAACAUGAGGAUCACCCAUGUAGAUCCCAGGG	146 nM	319 nM		
UAGUAUUAACGAGGAUAUAAUAUGUUCAAUUUUUUAUAUUGUUUACAUGAGGAUCACCCAUGUUAUUAGAAGGCGUAUGGGAUU			67.2 nM	58.8 nM
